Results: article PMC4607043 (International journal of biological macromolecules, 2015)

Columns and labels:
βD380Q [1] = assay: Growth yield in limiting glucose; assay type: cell-based, E. coli; settings: 3–5 mM glucose, wild type in absence of peptides = 100%, means of four to six experiments
In short: (§1)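 Measures oxidative plus substrate-level phosphorylation as growth on limiting glucose (3–5 mM). The host is E. coli DK8 carrying plasmid pBWU13.4, which encodes all ATP synthase genes, or site-directed βD380/βD386 mutants built on a βY331W background; mutations were confirmed by sequencing. Cultures were grown with or without each of two C-amidated test peptides (>95% HPLC purity, dissolved in deionized water). pUC118/DK8 served as the null strain.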

βD380A/βD386A [2] = assay: Growth yield in limiting glucose; assay type: cell-based, E. coli; settings: 3–5 mM glucose, wild type in absence of peptides = 100%, means of four to six experiments
In short: as §1

βY331W [3] = assay: Growth yield in limiting glucose; assay type: cell-based, E. coli; settings: 3–5 mM glucose, wild type in absence of peptides = 100%, means of four to six experiments
In short: as §1

βD380A [4] = assay: Growth yield in limiting glucose; assay type: cell-based, E. coli; settings: 3–5 mM glucose, wild type in absence of peptides = 100%, means of four to six experiments
In short: as §1

βD380R/βD386R [5] = assay: Growth on succinate plates; assay type: cell-based, E. coli; settings: 3 days, estimated by eye, means of four to six experiments
In short: (§2)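 E. coli DK8 carrying plasmid-borne ATP synthase genes (wild-type pBWU13.4; mutants made by site-directed mutagenesis and sequence-verified) were grown on plates with succinate as the non-fermentable carbon source, with or without test peptide. Growth was scored by eye after 3 days on a scale from ++++ (normal/heavy) to − (none). Values are means of four to six experiments.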

[6] = tested on: membrane bound F1Fo ATP synthase mutant βD380R; assay: Inhibition of ATPase activity, βD380R; assay type: biochemical, Escherichia coli; settings: at maximal inhibition, preincubated 60 min at room temperature, pH 8.0
In short: (§3)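 Wild-type or mutant membrane-bound F1Fo was prepared by French press, washed, and taken up in 50 mM TrisSO4 pH 8.0, 2.5 mM MgSO4. It was preincubated with a range of test peptide concentrations for 60 min at room temperature, then assayed with 10 mM NaATP, 4 mM MgCl2, 50 mM TrisSO4 pH 8.5 for 5–10 min using 20–30 µg protein. Reactions were stopped with SDS (3.3% final) and Pi read at OD700 (Taussky–Shorr). Activity is relative to wild type without peptide, from duplicate tubes and two or more membrane preparations.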

βD380Q/βD386Q [7] = assay: Growth yield in limiting glucose; assay type: cell-based, E. coli; settings: 3–5 mM glucose, wild type in absence of peptides = 100%, means of four to six experiments
In short: as §1

βD380R [8] = assay: Growth yield in limiting glucose; assay type: cell-based, E. coli; settings: 3–5 mM glucose, wild type in absence of peptides = 100%, means of four to six experiments
In short: as §1

βD380A [9] = assay: Growth on succinate plates; assay type: cell-based, E. coli; settings: 3 days, estimated by eye, means of four to six experiments
In short: as §2

Wild-type (pBWU13.4/DK8) [10] = assay: Growth yield in limiting glucose; assay type: cell-based, E. coli; settings: 3–5 mM glucose, wild type in absence of peptides = 100%, means of four to six experiments
In short: as §1

βD386R [11] = assay: Growth on succinate plates; assay type: cell-based, E. coli; settings: 3 days, estimated by eye, means of four to six experiments
In short: as §2

βD380Q [12] = assay: Growth on succinate plates; assay type: cell-based, E. coli; settings: 3 days, estimated by eye, means of four to six experiments
In short: as §2

βD380A/βD386A [13] = assay: Growth on succinate plates; assay type: cell-based, E. coli; settings: 3 days, estimated by eye, means of four to six experiments
In short: as §2

Null (pUC118/DK8) = assay: Growth yield in limiting glucose; assay type: cell-based, E. coli; settings: 3–5 mM glucose, wild type in absence of peptides = 100%, means of four to six experiments
Wild-type (pBWU13.4/DK8) [14] = assay: Growth on succinate plates; assay type: cell-based, E. coli; settings: 3 days, estimated by eye, means of four to six experiments
In short: as §2

βD386A [15] = assay: Growth yield in limiting glucose; assay type: cell-based, E. coli; settings: 3–5 mM glucose, wild type in absence of peptides = 100%, means of four to six experiments
In short: as §1

βD386A [16] = assay: Growth on succinate plates; assay type: cell-based, E. coli; settings: 3 days, estimated by eye, means of four to six experiments
In short: as §2

wild type E. coli cells = assay: Growth in presence of peptides, wild-type; assay type: cell-based; settings: succinate plates and limiting glucose
In short: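 Wild-type DK8/pBWU13.4 was grown with test peptide on succinate plates, scored by eye after 3 days, and in limiting glucose (3–5 mM). Glucose growth yield is expressed relative to wild type without peptide, set as 100%. Values are means of four to six experiments.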

βD386R [17] = assay: Growth yield in limiting glucose; assay type: cell-based, E. coli; settings: 3–5 mM glucose, wild type in absence of peptides = 100%, means of four to six experiments
In short: as §1

βD386Q [18] = assay: Growth yield in limiting glucose; assay type: cell-based, E. coli; settings: 3–5 mM glucose, wild type in absence of peptides = 100%, means of four to six experiments
In short: as §1

[19] = tested on: membrane bound F1Fo ATP synthase mutant βD386R; assay: Inhibition of ATPase activity, βD386R; assay type: biochemical, Escherichia coli; settings: at maximal inhibition, preincubated 60 min at room temperature, pH 8.0
In short: as §3

βY331W [20] = assay: Growth on succinate plates; assay type: cell-based, E. coli; settings: 3 days, estimated by eye, means of four to six experiments
In short: as §2

[21] = tested on: membrane bound F1Fo ATP synthase double mutants βD380A/βD386A, βD380Q/βD386Q, or βD380R/βD386R; assay: Inhibition of ATPase activity, double mutants as a group; assay type: biochemical, Escherichia coli
In short: as §3

[22] = tested on: membrane bound F1Fo ATP synthase mutants βD380A/Q/R or βD386A/Q/R; assay: Inhibition of ATPase activity, single mutants as a group; assay type: biochemical, Escherichia coli; settings: for inhibition of ATPase, single mutants (in words): single mutations with replacement of Asp to Ala, Gln, or Arg
In short: as §3

βD380Q/βD386Q [23] = assay: Growth on succinate plates; assay type: cell-based, E. coli; settings: 3 days, estimated by eye, means of four to six experiments
In short: as §2

βD386Q [24] = assay: Growth on succinate plates; assay type: cell-based, E. coli; settings: 3 days, estimated by eye, means of four to six experiments
In short: as §2

βD380R/βD386R [25] = assay: Growth yield in limiting glucose; assay type: cell-based, E. coli; settings: 3–5 mM glucose, wild type in absence of peptides = 100%, means of four to six experiments
In short: as §1

βD380R [26] = assay: Growth on succinate plates; assay type: cell-based, E. coli; settings: 3 days, estimated by eye, means of four to six experiments
In short: as §2

mutant E. coli cells = assay: Growth in presence of peptides, mutants; assay type: cell-based; settings: succinate plates and limiting glucose
ATP synthase = settings: cited from earlier work

melittin-amide
Growth yield in limiting glucose (βD380Q [1]): 90% | Growth yield in limiting glucose (βD380A/βD386A [2]): 75% | Growth yield in limiting glucose (βY331W [3]): 22% | Growth yield in limiting glucose (βD380A [4]): 89% | Growth on succinate plates (βD380R/βD386R [5]): ++/++ | residual ATPase activity [6]: 80% | Growth yield in limiting glucose (βD380Q/βD386Q [7]): 72% | Growth yield in limiting glucose (βD380R [8]): 82% | Growth on succinate plates (βD380A [9]): +++/+++ | Growth yield in limiting glucose (Wild-type (pBWU13.4/DK8) [10]): 20% | Growth on succinate plates (βD386R [11]): +++/+++ | Growth on succinate plates (βD380Q [12]): +++/+++ | Growth on succinate plates (βD380A/βD386A [13]): +++/+++ | Growth yield in limiting glucose (Null (pUC118/DK8)): 43% | Growth on succinate plates (Wild-type (pBWU13.4/DK8) [14]): ±/± | Growth yield in limiting glucose (βD386A [15]): 79% | Growth on succinate plates (βD386A [16]): +++/+++ | growth of wild-type cells in presence of peptide (in words) (wild type E. coli cells): abrogated growth | Growth yield in limiting glucose (βD386R [17]): 70% | Growth yield in limiting glucose (βD386Q [18]): 74% | prevention of inhibition (residual activity) [19]: 80% | Growth on succinate plates (βY331W [20]): ±/± | inhibition of ATPase, double mutants (in words) [21]: very little or no inhibition | refractoriness of mutants to peptide induced inhibition (in words) ([22]; all of the mutations used in this study (single and double)): refractory | inhibition of ATPase, single mutants (in words) [22]: decreased inhibition | inhibition of ATPase, single mutants (in words) ([22]; listed as c-terminal amide bound melittin): only partial inhibition | Growth on succinate plates (βD380Q/βD386Q [23]): +++/+++ | Growth on succinate plates (βD386Q [24]): +++/+++ | Growth yield in limiting glucose (βD380R/βD386R [25]): 66% | Growth on succinate plates (βD380R [26]): +++/+++ | growth of mutant cells in presence of peptide (in words) (mutant E. coli cells): not much affected

[N-]=[N+]=[N-].[Na+] [NaN3]
maximal inhibition of mutant or wild-type ATP synthase (in words) (ATP synthase): partially or incompletely inhibited

[Cl][Sc]([Cl])[Cl] [ScCl3]
maximal inhibition of mutant or wild-type ATP synthase (in words) (ATP synthase): partially or incompletely inhibited

melittin
ATPase inhibitory activity (in words) (ATP synthase): strongly inhibited

O=[N+]([O-])c1ccc(Cl)c2nonc12 [NBD-Cl]
maximal inhibition of mutant or wild-type ATP synthase (in words) (ATP synthase): partially or incompletely inhibited

[Cl][Al]([Cl])[Cl] [AlCl3]
maximal inhibition of mutant or wild-type ATP synthase (in words) (ATP synthase): partially or incompletely inhibited
